Bioassay records: PubChem BioAssay, several laboratories
This excerpt belongs to a sample that is enriched for hits.
Lipid droplet: hepatic lipid droplet formation modulation; AML12 mouse hepatocytes, oleate lipid droplets, BODIPY imaging; inhibition, % at 6.5 µM; 240,000 tested, 0.4% active;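 active = lipid droplet intensity inhibited by at least 50%, with more than 500 cells counted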
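Test system: AML12 mouse liver cells; schedule: overnight exposure; technique: high-content imaging of BODIPY-stained droplets and DAPI nuclei; read-out: % inhibition of corrected integrated BODIPY droplet signal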
MPTP inh: inhibitors of mitochondrial permeability transition pore; AID 602449; inhibition, % at 10 µM; 360,000 tested, 1.4% active; isolated mouse mitochondria, Ca2+ swelling absorbance, 30 min;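 active = inhibition of 50% or more, scaled per plate between neutral and stimulator controls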;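 note: 0% = DMSO wells given calcium and 100% = 1 mM EGTA wells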
Lmaj promast: inhibitors of Leishmania major promastigote growth | AID 1063 | inhibition, % at 10 µM | 200,000 tested, 9% active | Leishmania major promastigotes, resazurin fluorescence viability; in the data active = inhibition above about 50%;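 note: promastigotes grown with compound for 44 hours at 28 °C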
Redox H2O2 prof: compounds producing H2O2 with reducing agent – biochemical, NIH compound library profiling, artefact control for MLSCN library redox annotation, primary screen. 200,000 tested, 0.03% active. activation, % at 10 µM. AID 878. DTT-dependent redox cycling H2O2, phenol red/HRP absorbance; 100% = 100 µM peroxide control, 0% = buffer;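 active = activation of at least 50% relative to the plate's high and low controls in the primary single-dose screen; inactive = activation below 50%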;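 note: compound incubated with DTT at 0.8 mM final as the reducing agent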
T cruzi repl: blocks replication of Trypanosoma cruzi; T. cruzi beta-gal in NIH3T3, luminescence, 90 h; inhibition, % (test concentration not listed); 300,000 tested, 1.4% active;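 active = mean inhibition across valid replicates above about 55%, limit read from the data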;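 note: signal also drops with host cell toxicity which is not excluded here; 0% = plate median of DMSO wells and 100% = zero luminescence signal; higher percent means less beta-gal luminescence so fewer parasites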
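Material: NIH/3T3 host cells with β-galactosidase reporter T. cruzi; Input: 5,000 host fibroblasts per well; Medium: DMEM, 2% fetal bovine serum; Compound: 50 nL DMSO compound solution per well; Schedule: 3 h host attachment, then at least 90 h co-culture; Detection: luminescent β-galactosidase signal after 60 min lysis.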
Starred values were filed as active, the others as inactive; ? = inconclusive; . = no result shown.

SMILES	Lipid droplet	MPTP inh	Lmaj promast	Redox H2O2 prof	T cruzi repl
CC(C)(C)S(=O)(=O)N1C[C@@H]2CC/C=C\C/C=C\2[C@H]1CCO	.	0	.	.	.
COc1ccc(C(=O)NC(=S)Nc2ccc(CN3CCOCC3)cc2)cc1Cl	-10	-1	.	.	-6
O=C(NC1CCN(Cc2ccccc2)CC1)c1ccc2c(c1)[nH]c(=O)n2Cc1ccc(F)cc1	4	4	35	1	58*
O=C(O)c1ccc(O)c2ncccc12	.	-1	.	.	.
Cc1cccc(-n2c(C)cc(C=C(C#N)C#N)c2C)c1	-3	1	62*	0	-9
Cc1ccc(S(=O)(=O)N(C)C)cc1-n1c(SCC(=O)Nc2ccc(F)cc2)nc2ccccc2c1=O	-31	4	33	0	20
Cc1ccc(NC(=O)CSc2ncn(-c3ccccc3)n2)cc1C	11	3	97*	1	-5
CCOC(=O)C1(CCOc2ccccc2)CCN(Cc2cccc3nonc23)CC1	-26	-1	87*	1	57*
CCN1CCN(C2=C(NS(=O)(=O)c3ccc(C)cc3)C(=O)c3ccccc3C2=O)CC1	-15	1	.	.	5
O=C(C(=O)N1CCN(c2ccc(F)cc2)CC1)c1cn(CC(=O)N2CCOCC2)c2ccccc12	3	-2	.	.	-3
COc1ccccc1N1CCN(C(c2cccs2)C(C)NC(=O)c2cccnc2)CC1 (centres undefined)	9	0	-2	-1	0
COc1ccccc1NC(=O)COC(=O)C1CC2CCCC(C1)C2=O (centres undefined)	.	1	.	.	.
C=CCc1ccc(OCCCOc2ccc(C)cc2OC)c(OC)c1	-39	-2	-1	0	0
CCOC(=O)C1(CCOc2ccccc2)CCN(Cc2cnc(C)[nH]2)CC1	-7	4	6	-3	22
N#CCCn1cc(/C=N/NC(N)=S)c(-c2ccc(-c3ccccc3)cc2)n1	22	-2	34	-1	63*
COc1cc(Cl)c(C)cc1NC(=O)CCCn1c(=O)oc2ccccc21	5	-3	53*	0	6
CC(C)(C)c1ccc(C(=O)N2CCC2(C)C(=O)Nc2cccc(C#N)c2)cc1 (centres undefined)	.	3	.	.	.
CCCCCCC(=O)N=Nc1c(O)[nH]c2ccc([N+](=O)[O-])cc12	13	10	78*	0	1
O=C(CCl)N=c1sccn1Cc1ccc(Cl)cc1Cl	?	0	86*	-1	99*
O=C(NNC(=S)Nc1ccc(F)cc1)c1cccc([N+](=O)[O-])c1	-25	23	.	.	-3
Cc1ccc(Nc2cc(C)nc(N3CCOCC3)n2)c(C)c1	3	1	76*	0	3
CCCCOc1ccccc1C1C(C(=O)OC)=CN(CC)C=C1C(=O)OC	.	5	61*	-1	14
C[C@@H]1CN([C@@H](C)CO)S(=O)(=O)c2ccc(Br)cc2O[C@@H]1CN(C)C(=O)c1ccccn1	.	-1	.	.	.
O=C(N/N=C\c1cccc(Cl)c1)c1ccc(Cn2cc(Br)c([N+](=O)[O-])n2)o1	2	-5	23	0	54
O=C(Nc1nnc([C@H]2C[C@H](O)[C@@H](CO)O2)s1)Nc1ccccc1Oc1ccccc1	.	0	.	.	.
SMILES	Lipid droplet	MPTP inh	Lmaj promast	Redox H2O2 prof	T cruzi repl
CC1Cc2ccccc2N1C(=O)Cn1c(=O)oc2cc(S(=O)(=O)N3CCCCC3)ccc21 (centres undefined)	.	0	100*	-1	7
CC(=O)Nc1ccc(NC(=O)c2ccccc2S(=O)(=O)c2ccccc2[N+](=O)[O-])cc1	-21	0	-3	-1	-1
COc1cccc(C2(C)NC(=O)N(CC(=O)c3cc(C)n(C4CC4)c3C)C2=O)c1 (centres undefined)	.	1	.	.	.
Cc1ccc(S(=O)(=O)NCCCCCC(=O)Nc2c(C)n(C)n(-c3ccccc3)c2=O)cc1	-7	-3	5	-1	-10
CC(=O)O[C@@H]1[C@H]2[C@@H](C[C@@H](C)[C@@H]3CCC(=O)[C@@]13C)OC(=O)[C@@H]2C	-2	1	.	.	-1
Cc1sc(C(=O)Nc2ccc3ccccc3c2)cc1CC(=O)O	5	0	-5	-1	7
Cc1ccccc1C1C(C#N)=C2N=C(N)c3c(sc4c3CCCCC4)N2C2=C1C(=O)CC(C)(C)C2 (centres undefined)	.	1	62*	-3	58*
CC(C)CNC(C(=O)Nc1ccc([N+](=O)[O-])cc1Br)c1ccccc1 (centres undefined)	-13	3	79*	0	17
O=C(CC(C(=O)N1CCc2ccccc21)n1ccnc1)NCc1ccccc1 (centres undefined)	0	-1	100*	0	23
COc1ccccc1C(=O)C1CCCN(C(=O)c2ccco2)C1 (centres undefined)	-2	-1	.	.	-20
O=C(CSc1nnc(COc2ccc(F)cc2)o1)N1c2ccccc2CCc2ccccc21	.	-5	10	4	57*
CCCCC(=O)N1C/C=C\C(c2ccc(OC)cc2)N(Cc2ccc(F)cc2)C(=O)[C@H]1Cc1ccccc1 (some centres undefined)	-16	0	.	.	64*
CC(=O)c1ccc(NC(=S)N2CCN(S(=O)(=O)c3ccc(F)cc3)CC2)cc1	-1	-1	.	.	8
COc1cccc(C=Nc2ccccc2C(=O)Nc2ccccc2)c1O	-22	0	52*	7	-12
Cc1ccc(C(=O)OCC(=O)Nc2cc(F)ccc2F)cc1NC(=O)c1ccco1	21	0	88*	0	4
Cc1ccc(NC(=O)CCC(=O)NNC(=O)Nc2cccc(Cl)c2)c(C)c1	4	0	.	.	19
Cc1cccc2c(=O)cc(C)n(Cc3ccccc3)c12	-8	2	59*	0	4
CC12CCC3c4ccc(OCC(=O)O)cc4CCC3C1CCC2=O (centres undefined)	.	0	.	.	.
CCCCNC(=O)CCn1c(=O)c2ccccc2n(Cc2ccc(Cl)cc2)c1=O	-3	0	57*	0	8
O=C(CNc1ccccc1)N/N=C/c1ccc([N+](=O)[O-])cc1	-14	-1	14	0	-11
CS(=O)(=O)N1CCN(c2ccc(NC(=O)C(c3ccccc3)c3ccccc3)cc2)CC1	33	1	7	0	-10
CN1C2=C(C(=O)CC(C)(C)C2)C(c2cccs2)C2=C1CC(C)(C)CC2=O	.	2	.	.	10
